Source: ChEMBL document CHEMBL3046679, “Design, synthesis, and biological activities of arylmethylamine substituted chlorotriazine and methylthiotriazine compounds” (J Agric Food Chem, 2011)
Activity calls are given as the source filed them. The rule behind the calls is not given here.

Experiments:
Lolium perenne = assay: Herbicidal activity against Lolium perenne (perennial ryegrass) assessed as growth inhibition at 1 kg/ha preemergence treatment by glasshouse test; assay type: functional; conditions: pre-emergence, read-out: GI
Method in brief: (§1)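 Glasshouse screen with pre- or postemergence application at 1.0 kg/ha. Result given as percent inhibition of plant growth; norflurazon and glyphosate used as controls.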

Digitaria sanguinalis = assay: Herbicidal activity against Digitaria sanguinalis (hairy crabgrass) assessed as growth inhibition at 1 kg/ha postemergence treatment by glasshouse test; assay type: functional; conditions: post-emergence, read-out: GI; method in brief: as §1
[1] = tested on: Blumeria graminis f. sp. tritici; assay: Fungicidal activity against Blumeria graminis f. sp. tritici assessed as inhibition of disease development in compound treated leaf pieces at 60 ppm relative to untreated control (wheat-preventative); assay type: functional
Puccinia triticina [2] = assay: Fungicidal activity against Puccinia triticina assessed as inhibition of disease development in compound treated leaf pieces at 200 ppm relative to untreated control (wheat-curative); assay type: functional
Method in brief: (§2)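 Curative wheat leaf-piece test against Puccinia triticina. Leaf pieces inoculated with spores first, then treated with formulated compound at 200, 60 or 20 ppm. Disease scored 3–9 days after inoculation as percent inhibition versus untreated controls. Values are the mean across replicates.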

Puccinia triticina [3] = assay: Fungicidal activity against Puccinia triticina assessed as inhibition of disease development in compound treated leaf pieces at 20 ppm relative to untreated control (wheat-curative); assay type: functional; method in brief: as §2
Plasmopara viticola [4] = assay: Fungicidal activity against Plasmopara viticola assessed as inhibition of disease development in compound treated leaf pieces at 200 ppm relative to untreated control (grapevine-preventative); assay type: functional
Method in brief: (§3)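 Preventative leaf-piece test on host tissue (tomato, vine, wheat or barley). Formulated compound applied at 200, 60 and 20 ppm before spore inoculation. Disease scored 3–9 days after inoculation, depending on the pathogen, as percent inhibition of disease development versus untreated controls. Values are the mean across replicates.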

Aphididae = assay: Insecticidal activity against Aphididae (aphids) assessed as mortality at 1000 ppm by leaf-disk assay; assay type: functional, organism-based
Method in brief: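 Leaf-disk assay at 1000 ppm, three replicates. Plates kept 5–9 days in controlled-environment cabinets. Mortality judged against untreated wells: 99 for significant mortality, 0 otherwise. Values are the mean of three; thiamethoxam and indoxacarb used as positive controls.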

Pyrenophora teres = assay: Fungicidal activity against Pyrenophora teres assessed as inhibition of disease development in compound treated leaf pieces at 200 ppm relative to untreated control (barley-preventative); assay type: functional; method in brief: as §3
[5] = tested on: Blumeria graminis f. sp. tritici; assay: Fungicidal activity against Blumeria graminis f. sp. tritici assessed as inhibition of disease development in compound treated leaf pieces at 200 ppm relative to untreated control (wheat-preventative); assay type: functional
Amaranthus retroflexus = assay: Herbicidal activity against Amaranthus retroflexus assessed as growth inhibition at 1 kg/ha preemergence treatment by glasshouse test; assay type: functional; conditions: pre-emergence, read-out: GI; method in brief: as §1
Plasmopara viticola [6] = assay: Fungicidal activity against Plasmopara viticola assessed as inhibition of disease development in compound treated leaf pieces at 60 ppm relative to untreated control (grapevine-preventative); assay type: functional; method in brief: as §3
Stellaria media = assay: Herbicidal activity against Stellaria media assessed as growth inhibition at 1 kg/ha postemergence treatment by glasshouse test; assay type: functional; conditions: post-emergence, read-out: GI; method in brief: as §1
Fusarium graminearum = assay: Fungicidal activity against Fusarium graminearum assessed as inhibition of mycelia growth at 2 ppm; assay type: functional, organism-based
Method in brief: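 Mycelial growth test in 96-well plates: compound incorporated into artificial growth medium at 2 ppm, two replicates per rate. Each well scored 99 for complete, 55 for partial or 0 for no inhibition. Values are the mean across replicates; azoxystrobin and prochloraz used as positive controls.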

With `CC(C)Nc1nc(Cl)nc(NCc2ccc(F)cc2)n1` the inhibition of growth at 1000 g/ha (Lolium perenne) was 30%, the inhibition of growth at 1000 g/ha (Digitaria sanguinalis) was 0% and the inhibition at 60 ppm [1] was 20%. It also gave an inhibition at 200 ppm (Puccinia triticina [2]) of 100%, an inhibition at 20 ppm (Puccinia triticina [3]) of 20% and an inhibition at 200 ppm (Plasmopara viticola [4]) of 50%. For the same compound, the mortality (Aphididae) was “inactive”, the inhibition at 200 ppm (Pyrenophora teres) was 0% and the inhibition at 200 ppm [5] was 70%. The inhibition of growth at 1000 g/ha (Amaranthus retroflexus) was 100%, the inhibition at 60 ppm (Plasmopara viticola [6]) was 20% and the inhibition of growth at 1000 g/ha (Stellaria media) was 90%. For the same compound, the inhibition (Fusarium graminearum) was “inactive”.
